{"data": "Assay results from different studies", "target": "G protein-coupled receptor kinase 4 (GRK4, Homo sapiens, UniProt P32298)"}
{"SMILES": "COc1cc2ncnc(Nc3ccc(Oc4ccccc4)c(C)c3C)c2cc1OC", "assay": "enzyme activity, inhibitor", "conditions": "1 µM", "quantity": "inhibition", "result": "-4%"}
{"SMILES": "c1ccc(N2CCN(Cc3nc4ccccc4[nH]3)CC2)nc1", "assay": "binding, competition with immobilised ligand", "conditions": "1 µM", "quantity": "remaining binding", "result": "100%"}
{"SMILES": "CCCS(=O)(=O)Nc1ccc(F)c(C(=O)c2c[nH]c3ncc(-c4ccc(Cl)cc4)cc23)c1F", "assay": "enzyme activity, inhibitor", "conditions": "1 µM", "quantity": "inhibition", "result": "< 10%"}
{"SMILES": "CC(C)(C)c1nc(-c2cccc(NS(=O)(=O)c3c(F)cccc3F)c2F)c(-c2ccnc(N)n2)s1", "assay": "enzyme activity, inhibitor, radiometric", "conditions": "1 µM", "quantity": "remaining activity", "result": "59%"}
{"SMILES": "O=C1NC(=O)c2cc(Nc3ccc(F)cc3)c(Nc3ccc(F)cc3)cc21", "assay": "cell-free assay", "conditions": "0.5 µM", "quantity": "remaining signal", "result": "103%"}
{"SMILES": "O=c1nc(-c2ccccn2)sc2ccccc12", "assay": "binding, competition with immobilised ligand", "conditions": "1 µM", "quantity": "remaining binding", "result": "100%"}
{"SMILES": "O=C(Nc1cnn(-c2csc(C(=O)NC3COC3)c2)c1)Nc1c(F)cccc1Cl", "assay": "enzyme activity, inhibitor", "conditions": "5 µM", "quantity": "remaining activity", "result": "93.6%"}
{"SMILES": "CS(=O)(=O)CCNCc1ccc(-c2ccc3ncnc(Nc4ccc(OCc5cccc(F)c5)c(Cl)c4)c3c2)o1", "assay": "cell-free assay", "conditions": "0.5 µM", "quantity": "remaining signal", "result": "90.3%"}
{"SMILES": "CN(C)C1CCN(CC#Cc2nn(C3CCCC3)c3nc(NCc4ccccc4)ncc23)C1 (stereo not shown)", "assay": "enzyme activity, inhibitor, FRET", "conditions": "1 µM", "quantity": "inhibition", "result": "11%"}
{"SMILES": "C[C@H](c1ccc(F)cc1)N(Cc1cccc(C(=O)O)c1)C(=O)c1cnc2ccccc2c1", "assay": "cell-free assay, competition with immobilised ligand", "conditions": "1 µM", "quantity": "remaining binding", "result": "100%"}
{"SMILES": "N#CCCc1ccc2c(c1)-c1[nH]c3ccc([N+](=O)[O-])cc3c1CC(=O)N2", "assay": "cell-free assay", "conditions": "0.5 µM", "quantity": "remaining signal", "result": "101%"}
{"SMILES": "Cc1noc([C@H]2C[C@@H](c3ccc(C(F)(F)F)cc3)CN(C(=O)N3CCS(=O)(=O)C3)C2)n1", "assay": "cell-free assay, competition with immobilised ligand", "conditions": "1 µM", "quantity": "remaining binding", "result": "99%"}
{"SMILES": "Nc1ncnc2occ(-c3ccc(NC(=O)Nc4cc(C(F)(F)F)ccc4F)cc3)c12", "assay": "cell-free assay, inhibitor", "conditions": "20 µM", "quantity": "remaining signal", "result": "89%"}
